Results reported in ChEMBL document CHEMBL4014352, “Paying the Price of Desolvation in Solvent-Exposed Protein Pockets: Impact of Distal Solubilizing Groups on Affinity and Binding Thermodynamics in a Series of Thermolysin Inhibitors” (J Med Chem, 2017).
Calls of active or inactive are those of the source.

Assays:
[1] = molecular target: T1, Thermolysin (Bacillus thermoproteolyticus) (UniProt P00800); test: Binding affinity to Bacillus thermoproteolyticus thermolysin using HEPES buffer by ITC
T1 sequence (whole entry): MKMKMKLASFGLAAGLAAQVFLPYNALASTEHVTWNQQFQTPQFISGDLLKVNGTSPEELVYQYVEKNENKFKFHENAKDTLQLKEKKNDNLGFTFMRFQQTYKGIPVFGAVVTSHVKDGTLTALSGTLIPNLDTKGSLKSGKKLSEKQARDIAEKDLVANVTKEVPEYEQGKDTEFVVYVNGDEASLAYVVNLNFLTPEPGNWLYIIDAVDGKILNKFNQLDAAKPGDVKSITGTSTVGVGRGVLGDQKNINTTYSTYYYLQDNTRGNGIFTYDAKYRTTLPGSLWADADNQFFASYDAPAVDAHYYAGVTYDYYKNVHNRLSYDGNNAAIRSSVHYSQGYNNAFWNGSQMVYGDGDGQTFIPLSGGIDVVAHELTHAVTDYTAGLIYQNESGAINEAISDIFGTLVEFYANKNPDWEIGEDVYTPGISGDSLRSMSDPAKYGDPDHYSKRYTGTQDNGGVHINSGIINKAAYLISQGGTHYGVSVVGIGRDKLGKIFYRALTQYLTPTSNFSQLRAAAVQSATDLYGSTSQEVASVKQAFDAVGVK
In short: (§1)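 Freeze-dried thermolysin was dissolved just before each run in 20 mM buffer (HEPES, PIPES or sodium cacodylate, as in the line), 2 mM CaCl2 and 500 mM NaSCN, pH 7.5. ITC ran at 298 K with 10–15 injections, using either 250 μM protein with 3–3.5 mM ligand or 48 μM protein with 1 mM ligand. Ligand concentrations were corrected for qNMR purity. Each titration was run at least in duplicate.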

[2] = molecular target: T1, Thermolysin (Bacillus thermoproteolyticus); test: Binding affinity to Bacillus thermoproteolyticus thermolysin using cacodylate buffer by ITC; in short: as §1
[3] = molecular target: T1, Thermolysin (Bacillus thermoproteolyticus); test: Binding affinity to Bacillus thermoproteolyticus thermolysin using PIPES buffer by ITC; in short: as §1

Measured: Activity

CC(C)C[C@H](NP(=O)(O)CNC(=O)OCc1ccccc1)C(=O)NCCCCN
active: [1] | [2] | [3]

CC(C)C[C@H](NP(=O)(O)CNC(=O)OCc1ccccc1)C(=O)NCCCN
active: [1] | [2] | [3]

CC[C@H](NC(=O)[C@H](CC(C)C)NP(=O)(O)CNC(=O)OCc1ccccc1)C(=O)O
active: [1] | [2] | [3]

CC(C)C[C@H](NP(=O)(O)CNC(=O)OCc1ccccc1)C(=O)NCCN
active: [1] | [2] | [3]

CCC[C@H](NC(=O)[C@H](CC(C)C)NP(=O)(O)CNC(=O)OCc1ccccc1)C(=O)O
active: [1] | [2] | [3]

CC(C)C[C@H](NP(=O)(O)CNC(=O)OCc1ccccc1)C(=O)N[C@@H](CN)C(=O)O
active: [1] | [2] | [3]

CCCNC(=O)[C@H](CC(C)C)NP(=O)(O)CNC(=O)OCc1ccccc1
active: [1] | [2] | [3]

CC(C)C[C@H](NP(=O)(O)CNC(=O)OCc1ccccc1)C(=O)N[C@@H](CCN)C(=O)O
active: [1] | [2] | [3]

CC(C)C[C@H](NP(=O)(O)CNC(=O)OCc1ccccc1)C(=O)N[C@@H](CCCN)C(=O)O
active: [1] | [2] | [3]

CC(C)C[C@H](NP(=O)(O)CNC(=O)OCc1ccccc1)C(=O)NCN
active: [1] | [2] | [3]

CCNC(=O)[C@H](CC(C)C)NP(=O)(O)CNC(=O)OCc1ccccc1
active: [1] | [2] | [3]

CC(C)C[C@H](NP(=O)(O)CNC(=O)OCc1ccccc1)C(=O)N[C@@H](CCCCN)C(=O)O
active: [1] | [2] | [3]
